{"source": "paper PMC2141641", "about": "(The Journal of Cell Biology, 1997)", "key": {"[1]": {"test_system": "Bovine adrenal capillary endothelial cells (BCECs)", "experiment": "Endothelial cell migration assay, BCECs", "type": "cell-based", "settings": "TSP-1 2 nM; fusion protein preincubated 2 h at 4°C; migration 4 h at 37°C", "outline": "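Bovine adrenal capillary cells (DME, 10% donor calf serum, 1% endothelial mitogen; passage 15) were starved overnight in DME/0.1% BSA. 3 × 10^4 cells/well were attached 2 h at 37°C to a gelatinized membrane in an inverted Boyden chamber, then reinverted. GST–CD36 fusion proteins were preincubated with 2 nM TSP-1, warmed to room temperature, and added to the top wells. Migration to bFGF ran 4 h at 37°C. Migrated cells/10 high-power fields counted; normalized to bFGF minus background.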"}, "[2]": {"test_system": "CD36–GST fusion protein FP298-439", "design": "species or system human", "settings": "125I–TSP-1 20 μg/ml; equal to binding in the presence of 5 mM EDTA; n = 5", "outline": "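GST–CD36 fusion protein was coated overnight at 4°C at 10 μg/ml in carbonate buffer, pH 9.8 (200–280 ng/well). Wells were washed with TBS-T and blocked with TBS-T/0.5% BSA. 125I–TSP-1 (20 μg/ml; 0.5–1 mCi/mg) in TBS-T was incubated 2 h at 22°C. Wells were washed and bound counts measured by gamma counting. 5 mM EDTA defined nonspecific binding.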"}, "TSP-1": {"test_system": "TSP-1", "settings": "ref Pearce et al., 1995; cited from earlier work"}}}
{"molecule": "FP298-439: control fusion protein unable to bind TSP-1 spanning CD36 amino acids 298–439 (protein, left off: GST, end not stated, kept) KAFASPVENPDNYCFCTEKIISKNCTSYGVLDISKCKEGRPVYISLPHFLYASPDVSEPIDGLNPNEEEHRTYLDIEPITGFTLQFAKRLQVNLLVKPSEKIQVLKNLKRNYIVPILWLNETGTIGDEKANMFRSQVTGKIN", "values": [{"measurement": "block of TSP-1 inhibition of bFGF-induced migration", "setting": "[1]", "result": "ineffective"}, {"measurement": "TSP-1 binding to immobilized fusion protein (in words)", "setting": "[2]", "result": "only background binding"}, {"measurement": "binding of fusion protein to TSP-1", "setting": "TSP-1", "result": "unable to bind TSP-1"}]}
